Results published in publication PMC8301581 (Clinical and Translational Science, 2021).
Counter-ions that a name gives are not always drawn.

Assays:
[1] = system: hiPSC‐derived neurons; type: cell-based, human; conditions: 72 h, negative α = antagonism
In short: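 Human iPSC-derived peripheral neurons (>90% pure; βIII-tubulin, MAP-2, peripherin and vGLUT2 positive; three lots) were kept per the supplier's protocol. Viability was read as ATP by CellTiter-Glo 2.0 at 72 h after drug treatment. Combination responses were fitted by modified response surface modeling. α is the interaction term versus the additive model: positive means synergy, negative means antagonism.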

[2] = system: NALM6; type: cell-based, human; conditions: NALM6 ALL cell line; α greater than zero = synergy, less than zero = antagonism
In short: (§1)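 Cells were grown in RPMI-1640 with 2 mM glutamine and 10% FBS at 37°C, 5% CO₂, and were STR-authenticated and mycoplasma-negative. Mid-log-phase cells were exposed to serial dilutions of the drugs, alone or combined, then read by a modified MTT assay after 3 days. Interaction α (positive = synergy, negative = antagonism) was estimated by modified response surface modeling relative to additivity.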

[3] = system: CEM; type: cell-based, human; conditions: CEM ALL cell line; α greater than zero = synergy, less than zero = antagonism
In short: as §1

[4] = system: hiPSC‐derived neurons; type: cell-based, human; conditions: negative α = antagonism
In short: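 After drug treatment, hiPSC-derived neurons were stained with 5 µg/ml Hoechst 33342 and 10 µg/ml Calcein AM for 10 min at room temperature. Cells were imaged at 10×, with at least 1000 cells per condition in each of five independent experiments. Per-cell values were collected for total neurite outgrowth, number of processes and number of branches. Combination α came from response surface modeling against an additive model.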

[5] = system: C57BL/6 J mice; test: Mouse neurotoxicity assessment: mechanical allodynia; type: in vivo
[6] = In vivo pharmacokinetic studies in mice; conditions: for clearance: male, C57BL/6, mouse, plasma, intraperitoneal; for total plasma concentrations: mice, VCR 0.1 mg/kg intraperitoneal and DIP 200 mg/kg p.o.
[7] = cited from earlier work
[8] = clinical studies; cited from earlier work
[9] = system: CEM leukemia cells; test: Survival of NSG mice inoculated with human CEM leukemia cells; type: in vivo; conditions: once a week, 0.3mg/kg vincristine, p value <0.001
[10] = system: SORORIN; test: Western blot of SORORIN protein level; type: cell-based, human; conditions: CEM, G2 synchronized cells, highest concentration of DIP 10 µM
[11] = system: phospho‐histone H3 (Ser10); test: Western blot of phospho‐histone H3; type: cell-based, human; conditions: NALM6, vincristine 2 nM for 24 h with increasing concentrations of DIP
[12] = system: phospho‐histone H3 (Ser10); test: Western blot of phospho‐histone H3; type: cell-based, human; conditions: CEM, vincristine 2 nM for 24 h with increasing concentrations of DIP
[13] = system: SORORIN; test: Western blot of SORORIN protein level; type: cell-based, human; conditions: NALM6, G2 synchronized cells, highest concentration of DIP 10 µM

| SMILES | Viability α (drug‐drug interaction between vincristine and second drug) [1] | NALM6 α (drug‐drug interaction between vincristine and second drug) [2] | CEM α (drug‐drug interaction between vincristine and second drug) [3] | Branches α (drug‐drug interaction between vincristine and second drug) [4] | Outgrowth α (drug‐drug interaction between vincristine and second drug) [4] | Processes α (drug‐drug interaction between vincristine and second drug) [4] | paw withdrawal responses ([5]; mice receiving VCR alone) | clearance [6] [mL/min/kg] | clearance ([6]; 0.1 mg/kg) [mL/min/kg] | total plasma concentrations [6] | plasma protein binding [7] | plasma concentrations reported clinically [8] | survival of mice, VCR and vehicle versus controls [9] | paw withdrawal response, DIP administered with VCR versus VCR alone ([5]; mice, DIP oral gavage with VCR intraperitoneal, day 1 to day 10) | SORORIN protein levels [10] | phospho‐histone H3 (Ser10) levels [11] | phospho‐histone H3 (Ser10) levels [12] | SORORIN protein levels [13] |
| --- | --- | --- | --- | --- | --- | --- | --- | --- | --- | --- | --- | --- | --- | --- | --- | --- | --- | --- |
| OCCOCCN1CCN(C2=Nc3ccccc3Sc3ccccc32)CC1 [Quetiapine fumarate] | −0.007 | 2.33 | 0.787 | −2.29 | −1.67 | −1.25 | – | – | – | – | – | – | – | – | – | – | – | – |
| CC[C@]1(O)C[C@H]2CN(CCc3c([nH]c4ccccc34)[C@@](C(=O)OC)(c3cc4c(cc3OC)N(C=O)[C@H]3[C@@](O)(C(=O)OC)[C@H](OC(C)=O)[C@]5(CC)C=CCN6CC[C@]43[C@@H]65)C2)C1 [VCR, Vincristine] | – | – | – | – | – | – | significant increase | 81.3 | 99.3 | up to 10 ng/ml | around 75% | up to 31.2 ng/ml | significantly prolonged survival | – | – | – | – | – |
| CCOC(=O)c1ccc(C#Cc2ccc3c(c2)C(C)(C)CCS3)nc1 [Tazarotene] | −0.72 | 1.42 | 0.945 | −1.16 | −1.63 | −1.59 | – | – | – | – | – | – | – | – | – | – | – | – |
| OCCN(CCO)c1nc(N2CCCCC2)c2nc(N(CCO)CCO)nc(N3CCCCC3)c2n1 [Dipyridamole] | −3.7 | 4.45 | 11.6 | −3.43 | −1.98 | −1.75 | – | – | – | ≤ 5000 ng/mL | – | ≤ 6000 ng/mL | – | significantly lowered | lowest level of SORORIN protein | dose‐dependent increase | dose‐dependent increase | lowest level of SORORIN protein |
